Assay results taken from ChEMBL document CHEMBL2401626 (J Med Chem, 2013).
Calls of active or inactive are those of the source. The calls are words filed in the database; no cut-off is given here.

How the values were obtained:
[1] = target: T1, Amyloid-beta precursor protein (Homo sapiens, UniProt P05067); test: Inhibition of Cu2+-induced amyloid beta (1 to 42) aggregation (unknown origin) at 50 uM after 24 hrs by thioflavin T fluorescence assay relative to untreated control
In short: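 Aβ1−42 (25 μM final) in 20 μM HEPES pH 6.6, 150 μM NaCl, with Cu2+ (25 μM final) and compound (50 μM final). Incubated at 37 °C for 24 h, then diluted into 50 mM glycine−NaOH pH 8.0 with 5 μM ThT. Fluorescence read at ex 450/em 485 nm after 5 min; inhibition calculated as (1 − IFi/IFc) × 100 after background subtraction.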

SH-SY5Y [2] = test: Antioxidant activity in human SH-SY5Y cells assessed as decrease in t-BuOOH-induced intracellular ROS production at 2.5 to 10 uM incubated for 24 hrs prior to t-BuOOH challenge measured after 30 mins by DCFHDA-based fluorescence assay; type: functional, cell-based
In short: (§1)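 SH-SY5Y cells (DMEM, 10% FCS, 37 °C, 5% CO2) seeded 1 × 10^4/well and grown 24 h. Compound added for 24 h; Trolox control at 5, 10, 20 μM. Cells are then washed, loaded with 5 μM DCFH-DA in PBS for 30 min, and challenged with 0.1 mM t-BuOOH for 30 min. Fluorescence read at ex 485/em 535 nm. Result is % of control by formula; three independent experiments in sextuplicate.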

[3] = target: T1, Amyloid-beta precursor protein; test: Induction of disaggregation of self-mediated amyloid beta (1 to 42) fibril (unknown origin) at 25 uM after 24 hrs by thioflavin T fluorescence assay relative to control
[4] = Metal chelating activity of the compound assessed as Fe3+ complex formation at 20 uM after 30 mins by UV-vis spectrometry; type: functional
[5] = target: T1, Amyloid-beta precursor protein; test: Inhibition of Cu2+-induced amyloid beta (1 to 42) aggregation (unknown origin) at 50 uM after 24 hrs by transmission electron microscopic analysis
In short: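 Aβ1−42 (25 μM) with Cu2+ (25 μM) and compound (50 μM) in HEPES pH 6.6/150 μM NaCl, incubated at 37 °C for 24 h. Aliquots put on carbon-coated grid for 2 min, stained with 1% uranyl acetate for 2 min, and imaged by TEM.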

[6] = Metal chelating activity of the compound assessed as Cu2+ complex formation at 20 uM after 30 mins by UV-vis spectrometry; type: functional
In short: (§2)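 Absorption spectra of compound (20 μM final) alone or with metal salt (40 μM final; CuSO4, FeSO4 or ZnCl2) after 30 min in 20% ethanol/buffer (20 mM HEPES, 150 mM NaCl, pH 7.4). Recorded at room temperature by UV−vis.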

[7] = Metal chelating activity of the compound assessed as Cu2+ complex formation by Job's method; type: functional
In short: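 Job's method: solutions held at constant total compound + CuSO4 concentration with varied mole fraction, in ethanol/HEPES buffer pH 7.4. UV absorbance change plotted against mole fraction; stoichiometry taken from the intersection of the straight lines.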

[8] = Antioxidant activity assessed as trolox equivalent of AAPH radical scavenging activity at 10 uM preincubated for 10 mins followed by AAPH challenge measured every min for 120 mins by ORAC-FL assay; type: functional
In short: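 Test compound and fluorescein (70 nM final) in 75 mM phosphate buffer pH 7.4, preincubated 10 min at 37 °C, then AAPH (40 mM solution) added. Fluorescence read every minute for 120 min (ex 485/em 520 nm). Curves normalized to buffer blank. […] Triplicate wells, at least three independent runs.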

[9] = target: T1, Amyloid-beta precursor protein; test: Induction of disaggregation of Cu2+-induced amyloid beta (1 to 42) fibril (unknown origin) at 50 uM after 24 hrs by transmission electron microscopic analysis
In short: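 Cu2+-induced fibrils formed from Aβ1−42 (25 μM) with Cu2+ (25 μM) at 37 °C for 24 h in HEPES pH 6.6/NaCl, then treated with compound (50 μM) at 37 °C for 24 h. Aliquots placed on carbon-coated grid for 2 min, stained with 1% uranyl acetate for 2 min, and imaged by TEM.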

[10] = target: T1, Amyloid-beta precursor protein; test: Induction of disaggregation of self-mediated amyloid beta (1 to 42) fibril (unknown origin) at 25 uM after 24 hrs by transmission electron microscopic analysis
[11] = Metal chelating activity of the compound assessed as Zn2+ complex formation at 20 uM after 30 mins by UV-vis spectrometry; type: functional; in short: as §2
[12] = target: T1, Amyloid-beta precursor protein; conditions: at 20 µM
[13] = Metal chelating activity of the compound assessed as Fe2+ complex formation at 20 uM after 30 mins by UV-vis spectrometry; type: functional; in short: as §2
[14] = target: T1, Amyloid-beta precursor protein; test: Inhibition of amyloid beta (1 to 42) fibril formation (unknown origin) at 20 uM after 24 hrs by transmission electron microscopic analysis
In short: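 Aβ1−42 (25 μM) incubated with compound (20 μM) at 37 °C for 24 h in 10 mM phosphate pH 7.4. Grid loaded for 2 min, stained with 1% uranyl acetate for 2 min, and imaged by TEM.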

[15] = target: T1, Amyloid-beta precursor protein; test: Induction of disaggregation of Cu2+-induced amyloid beta (1 to 42) fibril (unknown origin) at 50 uM after 24 hrs by thioflavin T fluorescence assay relative to control
In short: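 Aβ1−42 (25 μM final) in 20 μM HEPES pH 6.6, 150 μM NaCl, preincubated with Cu2+ (25 μM) for 24 h at 37 °C. Compound (50 μM final) then added for another 24 h at 37 °C. Sample diluted into 50 mM glycine−NaOH pH 8.0 with 5 μM ThT; fluorescence read after 5 min at ex 450/em 485 nm.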

[16] = target: T2, Amine oxidase [flavin-containing] B (Homo sapiens, UniProt P27338)
T2 sequence (P27338 whole entry): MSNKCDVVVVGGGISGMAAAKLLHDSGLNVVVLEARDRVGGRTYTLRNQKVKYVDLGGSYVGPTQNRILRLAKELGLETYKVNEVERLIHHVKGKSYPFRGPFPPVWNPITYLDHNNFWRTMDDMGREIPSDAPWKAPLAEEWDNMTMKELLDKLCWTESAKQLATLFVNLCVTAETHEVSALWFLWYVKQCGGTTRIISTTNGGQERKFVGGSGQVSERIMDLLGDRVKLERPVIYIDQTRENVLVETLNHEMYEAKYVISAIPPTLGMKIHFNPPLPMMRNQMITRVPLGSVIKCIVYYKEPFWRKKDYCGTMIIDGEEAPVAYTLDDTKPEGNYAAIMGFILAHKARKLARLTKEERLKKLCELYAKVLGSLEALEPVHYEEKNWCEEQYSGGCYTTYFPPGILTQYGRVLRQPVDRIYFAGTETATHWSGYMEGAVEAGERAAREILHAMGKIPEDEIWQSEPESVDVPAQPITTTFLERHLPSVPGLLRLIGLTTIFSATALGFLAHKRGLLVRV

Cholinesterase = Cholinesterase (Equus caballus, UniProt P81908); test: Inhibition of equine serum BuChE using butylthiocholine chloride as substrate preincubated for 15 mins followed by substrate addition measured every 1 min by Ellman's method
Sequence of Cholinesterase (P81908 whole entry): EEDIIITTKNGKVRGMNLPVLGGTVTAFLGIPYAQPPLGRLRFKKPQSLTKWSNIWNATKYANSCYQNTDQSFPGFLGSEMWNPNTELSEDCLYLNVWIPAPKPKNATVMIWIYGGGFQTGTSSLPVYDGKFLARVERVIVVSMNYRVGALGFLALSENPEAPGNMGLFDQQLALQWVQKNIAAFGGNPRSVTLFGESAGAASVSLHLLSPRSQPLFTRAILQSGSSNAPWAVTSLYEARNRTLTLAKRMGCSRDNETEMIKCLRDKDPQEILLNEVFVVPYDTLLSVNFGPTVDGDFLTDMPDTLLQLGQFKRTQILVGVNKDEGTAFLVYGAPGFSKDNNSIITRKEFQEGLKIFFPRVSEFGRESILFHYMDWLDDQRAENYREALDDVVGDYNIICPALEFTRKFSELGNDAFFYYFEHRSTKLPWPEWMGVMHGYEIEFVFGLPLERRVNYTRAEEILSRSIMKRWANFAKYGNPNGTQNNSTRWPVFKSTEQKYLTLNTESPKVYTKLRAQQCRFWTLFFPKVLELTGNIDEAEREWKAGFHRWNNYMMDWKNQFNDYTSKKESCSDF

Acetylcholinesterase = Acetylcholinesterase (Electrophorus electricus, UniProt O42275); test: Inhibition of electric eel AChE using acetylthiocholine chloride as substrate preincubated for 15 mins followed by substrate addition measured every 1 min by Ellman's method
Sequence of Acetylcholinesterase (O42275 whole entry): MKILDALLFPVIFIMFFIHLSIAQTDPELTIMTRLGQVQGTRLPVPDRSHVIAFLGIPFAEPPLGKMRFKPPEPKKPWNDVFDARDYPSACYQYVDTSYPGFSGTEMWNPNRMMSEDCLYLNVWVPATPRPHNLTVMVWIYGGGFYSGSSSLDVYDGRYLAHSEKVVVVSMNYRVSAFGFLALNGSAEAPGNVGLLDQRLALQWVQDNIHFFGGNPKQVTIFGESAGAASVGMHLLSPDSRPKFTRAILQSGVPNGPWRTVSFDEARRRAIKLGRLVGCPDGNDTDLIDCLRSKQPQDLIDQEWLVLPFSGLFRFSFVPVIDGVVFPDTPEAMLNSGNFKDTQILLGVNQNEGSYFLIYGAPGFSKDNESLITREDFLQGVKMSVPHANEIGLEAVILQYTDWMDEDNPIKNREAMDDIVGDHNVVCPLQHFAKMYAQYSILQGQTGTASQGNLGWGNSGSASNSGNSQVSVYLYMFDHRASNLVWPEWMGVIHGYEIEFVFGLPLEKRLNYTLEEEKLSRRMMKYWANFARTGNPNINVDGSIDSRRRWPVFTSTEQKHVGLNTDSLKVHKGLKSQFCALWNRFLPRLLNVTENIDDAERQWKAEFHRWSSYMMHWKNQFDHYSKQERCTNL
In short: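 Ellman method in 0.1 M potassium phosphate buffer, pH 8.0, 1 mL assay containing DTNB and thiocholine substrate (each 50 μL of 0.01 M stock). Enzyme (AChE stock 2.0 units/mL) preincubated with compound 15 min at 37 °C, then substrate added. A412 read at 1 min intervals at 37 °C. Each concentration in triplicate. IC50 from at least three experiments.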

[17] = Cytotoxicity against human SH-SY5Y cells assessed as cell viability at 10 uM after 24 hrs by MTT assay; type: cell-based
In short: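 SH-SY5Y cells seeded 5 × 10^4/well, then exposed to compound for 24 h at 37 °C. MTT (0.5 mg/mL final) added for 4 h; formazan dissolved in DMSO and read at 570 nm. Viability is treated/untreated absorbance × 100, each corrected for zero-day control. Three independent experiments in sextuplicate.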

[18] = target: T3, Amine oxidase [flavin-containing] A (Homo sapiens, UniProt P21397); test: Inhibition of human recombinant MAOA using p-tyramine as substrate incubated for 15 mins prior to substrate addition measured after 20 mins by fluorescence plate reader analysis
T3 sequence (P21397 whole entry): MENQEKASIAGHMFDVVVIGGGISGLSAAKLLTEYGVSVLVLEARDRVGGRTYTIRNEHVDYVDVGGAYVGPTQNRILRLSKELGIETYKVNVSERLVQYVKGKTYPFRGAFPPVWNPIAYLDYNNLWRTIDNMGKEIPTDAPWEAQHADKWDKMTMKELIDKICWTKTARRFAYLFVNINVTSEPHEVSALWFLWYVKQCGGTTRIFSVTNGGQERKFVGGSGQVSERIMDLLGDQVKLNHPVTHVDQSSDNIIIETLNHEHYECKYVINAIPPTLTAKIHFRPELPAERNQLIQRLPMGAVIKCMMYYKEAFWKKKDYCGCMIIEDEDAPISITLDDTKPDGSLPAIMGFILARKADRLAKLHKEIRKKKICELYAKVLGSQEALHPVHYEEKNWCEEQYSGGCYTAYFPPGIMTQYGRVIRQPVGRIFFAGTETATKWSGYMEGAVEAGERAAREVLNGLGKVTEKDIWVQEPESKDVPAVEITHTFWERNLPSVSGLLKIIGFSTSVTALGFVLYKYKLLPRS

[19] = target: T1, Amyloid-beta precursor protein
Mus musculus = test: Acute toxicity in KM mouse at 677 to 2000 mg/kg, po after 14 days; type: organism-based; design: dose 677-2000 mg/kg, route oral; conditions: in vivo, 336 h
In short: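 Male KM mice (22 days, 18−20 g), fasted overnight with free access to water, n = 5 per group; single oral dose of 0, 677, 1333 or 2000 mg/kg suspended in 0.5% CMC-Na. Watched continuously for 4 h, intermittently for 24 h, then occasionally to day 14 for behaviour and mortality; killed day 14, heart, liver and kidneys examined macroscopically.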

[20] = Permeability of the compound at 100 ug/mL after 10 hrs by PAMPA; type: ADME; conditions: read-out: permeability
In short: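 PAMPA-BBB: filter coated with porcine brain lipid in dodecane (20 mg/mL); acceptor is PBS/EtOH 7:3. Compound taken from 5 mg/mL DMSO stock and diluted to 100 μg/mL final in PBS/EtOH, then incubated 10 h at 25 °C. Acceptor concentration measured by UV at five wavelengths, four wells, at least three runs; Pe calculated by equation.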

SH-SY5Y [21] = test: Antioxidant activity in human SH-SY5Y cells assessed as decrease in t-BuOOH-induced intracellular ROS production at 5 to 20 uM incubated for 24 hrs prior to t-BuOOH challenge measured after 30 mins by DCFHDA-based fluorescence assay; type: functional, cell-based; in short: as §1

T1 sequence (P05067 whole entry): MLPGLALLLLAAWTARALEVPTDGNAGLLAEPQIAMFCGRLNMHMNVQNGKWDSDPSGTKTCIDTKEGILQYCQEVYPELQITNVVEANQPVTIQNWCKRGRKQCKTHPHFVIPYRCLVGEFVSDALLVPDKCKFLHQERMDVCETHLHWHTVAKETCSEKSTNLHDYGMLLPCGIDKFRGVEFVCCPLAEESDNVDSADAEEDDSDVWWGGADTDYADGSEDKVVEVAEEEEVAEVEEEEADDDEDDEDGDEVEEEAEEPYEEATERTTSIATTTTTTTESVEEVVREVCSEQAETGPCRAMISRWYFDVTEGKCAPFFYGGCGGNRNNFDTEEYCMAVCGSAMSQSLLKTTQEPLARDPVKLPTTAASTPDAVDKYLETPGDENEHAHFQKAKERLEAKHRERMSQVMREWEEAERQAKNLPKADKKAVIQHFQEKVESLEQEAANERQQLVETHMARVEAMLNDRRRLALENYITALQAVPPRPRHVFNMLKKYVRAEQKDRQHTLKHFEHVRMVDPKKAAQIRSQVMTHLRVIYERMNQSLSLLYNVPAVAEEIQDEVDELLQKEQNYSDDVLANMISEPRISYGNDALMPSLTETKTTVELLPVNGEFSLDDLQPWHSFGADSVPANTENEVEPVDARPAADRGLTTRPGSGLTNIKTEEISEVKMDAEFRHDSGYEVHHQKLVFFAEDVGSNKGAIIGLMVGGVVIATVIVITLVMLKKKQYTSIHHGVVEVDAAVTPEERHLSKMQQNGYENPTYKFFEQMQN

COc1cc(/C=C/c2ccc(NCc3cc(N(C)C)ccc3O)cc2)cc(OC)c1 [listing 1 of 2 here]
inhibition [1]: 87.5%
Activity (SH-SY5Y [2]): Active
Activity [3]: 67%
Activity [4]: Active
inhibition [5]: Active
Activity [6]: Active
Activity [7]: Active
Activity [8]: 4.72 equiv
Activity [9]: Active
Activity [10]: Active
Activity [11]: Active
inhibition [12]: 79.5%
Activity [13]: Active
inhibition [14]: Active
Activity [15]: 88.8%

CN(C)c1ccc(O)c(CNc2ccc(/C=C/c3cc(O)cc(O)c3)cc2)c1 [listing 1 of 2 here]
IC50 [16]: 14.1 µM
IC50 (Cholinesterase): 21.2 µM
IC50 (Acetylcholinesterase): 6.27 µM
Activity [17]: Non-toxic
IC50 [18]: 7.08 µM
IC50 [19]: 6.51 µM

COc1cc(/C=C/c2ccc(NCc3cc(N(C)C)ccc3O)cc2)cc(OC)c1 [listing 2 of 2 here]
IC50 [16]: 12.2 µM
IC50 (Cholinesterase): > 50 µM
IC50 (Acetylcholinesterase): 36 µM
Activity [17]: Non-toxic
IC50 [18]: 8.19 µM
IC50 [19]: 7.56 µM
Activity (Mus musculus): Non-toxic

CN(C)c1ccc(O)c(CNc2ccc(/C=C/c3cc(O)cc(O)c3)cc2)c1 [listing 2 of 2 here]
inhibition [1]: 94.2%
Activity (SH-SY5Y [2]): Active
Activity [3]: 82%
Activity [4]: Active
inhibition [5]: Active
Activity [6]: Active
Activity [7]: Active
Activity [8]: 4.7 equiv
Activity [9]: Active
Activity [10]: Active
Activity [11]: Active
inhibition [12]: 78.1%
Activity [13]: Active
inhibition [14]: Active
Activity [15]: 85.9%

CN(C)c1ccc(O)c(CNc2ccc(/C=C/c3cc(O)cc(O)c3)cc2)c1.Cl
Papp at 10 h, 100 ug/mL [20]: 2.55 ×10⁻⁶ cm/s

COc1cc(/C=C/c2ccc(NCc3cc(N(C)C)ccc3O)cc2)cc(OC)c1.Cl
Papp at 10 h, 100 ug/mL [20]: 7.13 ×10⁻⁶ cm/s

Cc1c(C)c2c(c(C)c1O)CCC(C)(C(=O)O)O2 (racemic)
Activity (SH-SY5Y [21]): Active
